Measured values reported in ChEMBL document CHEMBL4118076, “Azide-alkyne cycloaddition towards 1H-1,2,3-triazole-tethered gatifloxacin and isatin conjugates: Design, synthesis and in vitro anti-mycobacterial evaluation” (Eur J Med Chem, 2017).
≈ marks a conversion by molar mass, not a printed value.

Legend:
Type in all cases: functional
[1] = tested on: Mycobacterium tuberculosis; assay: Antimycobacterial activity against multidrug resistant Mycobacterium tuberculosis after 3 to 7 days by rapid direct susceptibility test
Method in brief: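 Two-fold DMSO dilutions, 0.0125 to 200 μg/mL for H37Rv and 0.062 to 128 μg/mL for the MDR strain (resistant to INH, RIF and ethambutol), mixed with suspension containing 4×10^-3 mg cells. Sealed plates incubated at 37 °C in a wet box. Growth was read visually under high magnification at 3 days and again 7 days later. MIC is the lowest concentration giving complete growth inhibition.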

[2] = Resistance index, ratio of MIC90 for multidrug resistant Mycobacterium tuberculosis to MIC90 for Mycobacterium tuberculosis H37Rv
[3] = tested on: Mycobacterium tuberculosis; assay: Potency index, ratio of isoniazid MIC90 to compound MIC90 for multidrug resistant Mycobacterium tuberculosis
[4] = tested on: Mycobacterium tuberculosis; assay: Potency index, ratio of rifampicin MIC90 to compound MIC90 for multidrug resistant Mycobacterium tuberculosis
[5] = tested on: Mycobacterium tuberculosis; assay: Potency index, ratio of gatifloxacin MIC90 to compound MIC90 for multidrug resistant Mycobacterium tuberculosis

Structure (SMILES)	MIC90 [1] [µg/mL]	further results
COc1c(N2CCN(Cc3cn(CCN4C(=O)C(=O)c5cc(Cl)ccc54)nn3)C(C)C2)c(F)cc2c(=O)c(C(=O)O)cn(C3CC3)c12 (centres undefined)	0.5 (≈ 0.753 µM)	
CO/N=C1\C(=O)N(CCn2cc(CN3CCN(c4c(F)cc5c(=O)c(C(=O)O)cn(C6CC6)c5c4OC)CC3C)nn2)c2ccccc21 (centres undefined)	1 (≈ 1.52 µM)	
CO[C@H]1/C=C/O[C@@]2(C)Oc3c(C)c(O)c4c(O)c(c(/C=N/N5CCN(C)CC5)c(O)c4c3C2=O)NC(=O)/C(C)=C\C=C\[C@H](C)[C@H](O)[C@@H](C)[C@@H](O)[C@@H](C)[C@H](OC(C)=O)[C@@H]1C [RIFAMPIN]	32 (≈ 38.9 µM)	
COc1c(N2CCN(Cc3cn(CCN4C(=O)C(=O)c5cc(F)ccc54)nn3)C(C)C2)c(F)cc2c(=O)c(C(=O)O)cn(C3CC3)c12 (centres undefined)	0.5 (≈ 0.772 µM)	Ratio [2]: < 1
NNC(=O)c1ccncc1 [ISONIAZID]	> 128	
CO/N=C1\C(=O)N(CCn2cc(CN3CCN(c4c(F)cc5c(=O)c(C(=O)O)cn(C6CC6)c5c4OC)CC3C)nn2)c2ccc(F)cc21 (centres undefined)	0.25 (≈ 0.369 µM)	Ratio [3]: >=4 - 512; Ratio [4]: >=4 - 512; Ratio [5]: >=4 - 512
COc1c(N2CCN(Cc3cn(CCN4C(=O)/C(=N\O)c5cc(Cl)ccc54)nn3)C(C)C2)c(F)cc2c(=O)c(C(=O)O)cn(C3CC3)c12 (centres undefined)	2 (≈ 2.95 µM)	
COc1c(N2CCN(Cc3cn(CCN4C(=O)/C(=N\O)c5cc(C)ccc54)nn3)C(C)C2)c(F)cc2c(=O)c(C(=O)O)cn(C3CC3)c12 (centres undefined)	8 (≈ 12.1 µM)	
COc1c(N2CCN(Cc3cn(CCN4C(=O)C(=O)c5ccccc54)nn3)C(C)C2)c(F)cc2c(=O)c(C(=O)O)cn(C3CC3)c12 (centres undefined)	4 (≈ 6.35 µM)	
COc1c(N2CCN(Cc3cn(CCN4C(=O)/C(=N\O)c5ccccc54)nn3)C(C)C2)c(F)cc2c(=O)c(C(=O)O)cn(C3CC3)c12 (centres undefined)	8 (≈ 12.4 µM)	
COc1c(N2CCNC(C)C2)c(F)cc2c(=O)c(C(=O)O)cn(C3CC3)c12 (centres undefined) [GATIFLOXACIN]	1 (≈ 2.66 µM)	
COc1c(N2CCN(Cc3cn(CCN4C(=O)C(=O)c5cc(C)ccc54)nn3)C(C)C2)c(F)cc2c(=O)c(C(=O)O)cn(C3CC3)c12 (centres undefined)	1 (≈ 1.55 µM)	Ratio [2]: < 1
CO/N=C1\C(=O)N(CCn2cc(CN3CCN(c4c(F)cc5c(=O)c(C(=O)O)cn(C6CC6)c5c4OC)CC3C)nn2)c2ccc(C)cc21 (centres undefined)	0.5 (≈ 0.743 µM)	Ratio [2]: < 1
CO/N=C1\C(=O)N(CCn2cc(CN3CCN(c4c(F)cc5c(=O)c(C(=O)O)cn(C6CC6)c5c4OC)CC3C)nn2)c2ccc(Cl)cc21 (centres undefined)	0.25 (≈ 0.361 µM)	Ratio [3]: >=4 - 512; Ratio [4]: >=4 - 512; Ratio [5]: >=4 - 512
COc1c(N2CCN(Cc3cn(CCN4C(=O)/C(=N\O)c5cc(F)ccc54)nn3)C(C)C2)c(F)cc2c(=O)c(C(=O)O)cn(C3CC3)c12 (centres undefined)	1 (≈ 1.51 µM)	
